Experiments:
[1] = Partition coefficient (logP); type: physicochemical; settings: octanol/water
Summary of the method: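 1-Octanol (1 mL) and isotonic Tris buffer pH 7.0 (1 mL) vortexed with 1–5 μL of the 67Cu-labeled aqueous complex, then centrifuged at >1200g for 5 min. Both phases were gamma counted in a window on the 185 keV peak. P = counts per g octanol / counts per g water. The octanol phase was re-extracted; the value is from the second and third extractions, mean of six measurements.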

Rattus norvegicus [2] = organism: Rattus norvegicus; experiment: Myocardial levels of tracer copper in rats 1 min after injection into the femoral vein; type: functional, organism-based; settings: Myocardium
Summary of the method: (§1)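 Copper-67 bis(thiosemicarbazone) complex, 0.2 mL (1–3 μCi) in 5–10% ethanol, injected with a 27-gauge needle into the exposed femoral vein of ether-anesthetized Sprague-Dawley rats (generally 175–225 g). Dose was set by weighing the syringe. Rats were killed by decapitation; organs were excised, blotted and weighed, and counted for 67Cu by gamma counting against a diluted standard dose. Values are percent injected dose per organ, with blood volume taken as 7% of body mass. Generally four rats per time point; mean ± SD.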

Rattus norvegicus [3] = organism: Rattus norvegicus; experiment: Myocardial levels of tracer copper in rats 2 hr after injection into the femoral vein; type: functional, organism-based; settings: Myocardium; summary of the method: as §1
Rattus norvegicus [4] = organism: Rattus norvegicus; experiment: Kidney levels of tracer copper in rats 2 hr after injection into the femoral vein; type: functional, organism-based; summary of the method: as §1
Rattus norvegicus [5] = organism: Rattus norvegicus; experiment: Liver levels of tracer copper in rats 1 min after injection into the femoral vein; type: functional, organism-based; summary of the method: as §1
Rattus norvegicus [6] = organism: Rattus norvegicus; experiment: Pulmonary levels of tracer copper in rats 1 min after injection into the femoral vein; type: functional, organism-based; summary of the method: as §1
Rattus norvegicus [7] = organism: Rattus norvegicus; experiment: Pulmonary levels of tracer copper in rats 2 hr after injection into the femoral vein; type: functional, organism-based; summary of the method: as §1
Rattus norvegicus [8] = organism: Rattus norvegicus; experiment: Pulmonary levels of tracer copper in rats 5 min after injection into the femoral vein; type: functional, organism-based; summary of the method: as §1
Rattus norvegicus [9] = organism: Rattus norvegicus; experiment: Liver levels of tracer copper in rats 5 min after injection into the femoral vein; type: functional, organism-based; summary of the method: as §1
Rattus norvegicus [10] = organism: Rattus norvegicus; experiment: Liver levels of tracer copper in rats 2 hr after injection into the femoral vein; type: functional, organism-based; summary of the method: as §1
Rattus norvegicus [11] = organism: Rattus norvegicus; experiment: (§2) Blood levels of tracer copper in rats 5 min after injection into the femoral vein; type: functional, organism-based; summary of the method: as §1
Rattus norvegicus [12] = organism: Rattus norvegicus; experiment: Blood levels of tracer copper in rats 1 min after injection into the femoral vein; type: functional, organism-based; summary of the method: as §1
Rattus norvegicus [13] = organism: Rattus norvegicus; experiment: Blood levels of tracer copper in rats 2 hr after injection into the femoral vein; type: functional, organism-based; summary of the method: as §1
Rattus norvegicus [14] = organism: Rattus norvegicus; experiment: as §2; type: functional, organism-based; summary of the method: as §1; remark: listed apart in the source
Rattus norvegicus [15] = organism: Rattus norvegicus; experiment: Brain levels of tracer copper in rats 1 min after injection into the femoral vein; type: functional, organism-based; summary of the method: as §1
Rattus norvegicus [16] = organism: Rattus norvegicus; experiment: Brain levels of tracer copper in rats 2 hr after injection into the femoral vein; type: functional, organism-based; summary of the method: as §1
Rattus norvegicus [17] = organism: Rattus norvegicus; experiment: Brain levels of tracer copper in rats 5 min after injection into the femoral vein; type: functional, organism-based; summary of the method: as §1
Rattus norvegicus [18] = organism: Rattus norvegicus; experiment: Kidney levels of tracer copper in rats 1 min after injection into the femoral vein; type: functional, organism-based; summary of the method: as §1
Rattus norvegicus [19] = organism: Rattus norvegicus; experiment: Myocardial levels of tracer copper in rats 5 min after injection into the femoral vein; type: functional, organism-based; settings: Myocardium; summary of the method: as §1
Rattus norvegicus [20] = organism: Rattus norvegicus; experiment: Kidney levels of tracer copper in rats 5 min after injection into the femoral vein; type: functional, organism-based; summary of the method: as §1

Row | Substance | logP [1] | Injected dose (Rattus norvegicus [2]) [%] | Injected dose (Rattus norvegicus [3]) [%] | Injected dose (Rattus norvegicus [4]) [%] | Injected dose (Rattus norvegicus [5]) [%] | Injected dose (Rattus norvegicus [6]) [%] | Injected dose (Rattus norvegicus [7]) [%] | Injected dose (Rattus norvegicus [8]) [%] | Injected dose (Rattus norvegicus [9]) [%] | Injected dose (Rattus norvegicus [10]) [%] | Injected dose (Rattus norvegicus [11]) [%] | Injected dose (Rattus norvegicus [12]) [%] | Injected dose (Rattus norvegicus [13]) [%] | Injected dose (Rattus norvegicus [14]) [%] | Injected dose (Rattus norvegicus [15]) [%] | Injected dose (Rattus norvegicus [16]) [%] | Injected dose (Rattus norvegicus [17]) [%] | Injected dose (Rattus norvegicus [18]) [%] | Injected dose (Rattus norvegicus [19]) [%] | Injected dose (Rattus norvegicus [20]) [%]
1 | Propyl glyoxal bis(thiosemicarbazone)(67Cu-n-PrTS) [listing 1 of 2 here] | 1.78 | – | – | – | – | – | – | – | – | – | – | – | – | – | – | – | – | – | – | –
2 | Propyl glyoxal bis(thiosemicarbazone)(67Cu-n-PrTS) [listing 2 of 2 here] | – | 3.9 | 3.5 | 3.6 | 11.5 | 13.1 | 5.2 | 9.6 | 13.7 | 17.3 | 8.9 | 15.2 | 8.5 | 8.9 | 1.45 | 1.79 | 1.27 | 2.8 | 3 | 2.8
